What was measured:
[1] = test system: lymphoma cell lines; assay: Synergy in cell viability assay by excess over bliss; assay type: cell-based; details: for synergy in combination with romidepsin: EZH2 inhibitor combined with romidepsin (Supplementary Fig S3)
[2] = test system: H3K27; assay: H3K27 acetylation/methylation in HEK 293T cells; assay type: cell-based; details: single agent exposure
In short: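 HEK293 cells were transfected in OPTI-MEM with a human HDAC2 shRNA or scramble plasmid using Lipofectamine 3000. They were puromycin-selected and monitored for GFP by flow cytometry and fluorescence microscopy until a stable line formed. The stable HDAC2-knockdown or scramble cells were then exposed to an EZH2 inhibitor test compound, and H3K27 methylation status was assessed.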

[3] = mouse, in vivo; for median Cmax: ip
[4] = prior work, combination therapy alisertib + romidepsin; cited from earlier work
[5] = test system: SU-DHL-10; assay: Cell viability assay, single agent IC50; assay type: cell-based; details: Homo sapiens, SU-DHL10, 72 h, read-out: in vitro IC50 of romidepsin in SU-DHL-10
[6] = test system: B-cell lymphomas; details: phase I clinical trial; cited from earlier work

Structure (SMILES)	synergy in combination with romidepsin [1]	Cmax translated to molar concentration [3] [nM]	median Cmax [3] [ng/mL]	other results
Nc1ccc(-c2cccs2)cc1NC(=O)c1ccc2nc(N3CCNCC3)ccc2c1 [ACY957]				synergy in combination with GSK126 (EOB) ([1]; ACY957 combined with GSK126, 4 GC-DLBCL cell lines): synergistic
COc1cc(C)[nH]c(=O)c1CNC(=O)c1c(C)n([C@H](C)C2CCN(CC(F)(F)F)CC2)c2ccccc12 [CPI-1205]	demonstrated synergy			
CCN(c1cc(C#CCN2CCOCC2)cc(C(=O)NCc2c(C)cc(C)[nH]c2=O)c1C)[C@H]1CC[C@H](N(C)CCOC)CC1 [EPZ011989]	demonstrated synergy			
CC[C@H](C)n1cc(C)c2c(C(=O)NCc3c(C)cc(C)[nH]c3=O)cc(-c3ccc(N4CCNCC4)nc3)cc21 [GSK126]		3150	1657.5 ± 413.6	status of acetylation or methylation of H3K27 [2]: did not significantly change; serum AUC0-last [3]: 2828.57 ng·h/mL
C/C=C1\NC(=O)[C@H]2CSSCC/C=C/[C@H](CC(=O)N[C@H](C(C)C)C(=O)N2)OC(=O)[C@H](C(C)C)NC1=O [romidepsin]		180	98.24 ± 62.50	intratumor levels after combination of alisertib and romidepsin [4]: below the level of detection; IC50 [5]: 2.59 nM
CCN(c1cc(-c2ccc(CN3CCOCC3)cc2)cc(C(=O)NCc2c(C)cc(C)[nH]c2=O)c1C)C1CCOCC1 [tazemetostat]				overall response rate [6]: 38%
